pIC50: −log10 of the molar value. Calls of active or inactive are those of the source. The calls are words filed in the database; no cut-off is given here.
What was measured:
[1] = Cytotoxicity against mouse 3T3-L1 cells transfected with Lenti-PPARgamma-Luc reporter assessed as cell viability at 15 uM incubated for 48 hrs by CCK-8 assay relative to control; type: toxicity, cell-based; conditions: read-out: Activity
How it was run: (§1)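 3T3-L1-Lenti-PPARγ-Luc reporter cells (lentivirus-transduced) exposed to alkaloids at a range of concentrations. Viability by CCK-8, absorbance at 450 nm, relative to control, used to set maximum noncytotoxic concentrations. Triplicate.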

[2] = Cytotoxicity against mouse 3T3-L1 cells assessed as cell viability at 10 uM incubated for 48 hrs by CCK-8 assay relative to control; type: toxicity, cell-based; conditions: read-out: Activity
How it was run: (§2)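 3T3-L1 preadipocytes seeded at 1 × 10^3 cells/well and left 12 h, then exposed to alkaloids for 48 h. Viability by CCK-8, absorbance at 450 nm, relative to control. Lovastatin 5 μM included. Mean ± SD, n = 3.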

[3] = Cytotoxicity against mouse 3T3-L1 cells assessed as cell viability at 15 uM incubated for 48 hrs by CCK-8 assay relative to control; type: toxicity, cell-based; conditions: read-out: Activity; how it was run: as §2
[4] = Cytotoxicity against mouse 3T3-L1 cells assessed as cell viability at 20 uM incubated for 48 hrs by CCK-8 assay relative to control; type: toxicity, cell-based; conditions: read-out: Activity; how it was run: as §2
[5] = Cytotoxicity against mouse 3T3-L1 cells assessed as cell viability at 5 uM incubated for 48 hrs by CCK-8 assay relative to control; type: toxicity, cell-based; conditions: read-out: Activity; how it was run: as §2
[6] = system: 3T3-L1; assay: Anti-adipogenic activity in mouse 3T3-L1 cells transfected with Lenti-PPARgamma-Luc reporter assessed as inhibition of PPARgamma expression by luminescence based microplate reader analysis; type: functional, cell-based
[7] = Cytotoxicity against mouse 3T3-L1 cells transfected with Lenti-PPARgamma-Luc reporter assessed as cell viability at 20 uM incubated for 48 hrs by CCK-8 assay relative to control; type: toxicity, cell-based; conditions: read-out: Activity; how it was run: as §1
[8] = system: 3T3-L1; assay: Anti-adipogenic activity in mouse 3T3-L1 preadipocytes assessed as inhibition of lipid accumulation incubated for 6 days by Nile Red staining based fluorescence microscopic analysis; type: functional, cell-based; conditions: time 6.0 day
[9] = Cytotoxicity against mouse 3T3-L1 cells transfected with Lenti-PPARgamma-Luc reporter assessed as cell viability at 5 uM incubated for 48 hrs by CCK-8 assay relative to control; type: toxicity, cell-based; conditions: read-out: Activity; how it was run: as §1
[10] = Cytotoxicity against mouse 3T3-L1 cells transfected with Lenti-PPARgamma-Luc reporter assessed as cell viability at 7.5 uM incubated for 48 hrs by CCK-8 assay relative to control; type: toxicity, cell-based; conditions: read-out: Activity; how it was run: as §1
[11] = Cytotoxicity against mouse 3T3-L1 cells transfected with Lenti-PPARgamma-Luc reporter assessed as cell viability at 1 uM incubated for 48 hrs by CCK-8 assay relative to control; type: toxicity, cell-based; conditions: read-out: Activity; how it was run: as §1
[12] = Cytotoxicity against mouse 3T3-L1 cells transfected with Lenti-PPARgamma-Luc reporter assessed as cell viability at 10 uM incubated for 48 hrs by CCK-8 assay relative to control; type: toxicity, cell-based; conditions: read-out: Activity; how it was run: as §1
[13] = Cytotoxicity against mouse 3T3-L1 cells transfected with Lenti-PPARgamma-Luc reporter assessed as cell viability at 2.5 uM incubated for 48 hrs by CCK-8 assay relative to control; type: toxicity, cell-based; conditions: read-out: Activity; how it was run: as §1
[14] = system: 3T3-L1; assay: Inhibition of adipogenesis in mouse 3T3-L1 cells assessed as downregulation of PPARgamma relative protein level […] by Western blot analysis; type: functional, cell-based
How it was run: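 Differentiated 3T3-L1 adipocytes treated with alkaloids at several doses. Lysed in RIPA with PMSF on ice for 30 min. Proteins transferred to PVDF and blocked with 5% skim milk for 2 h at 25 °C. Primary antibody 2 h, HRP secondary 1 h. PPARγ protein level expressed relative to control. n = 3.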

[15] = Cytotoxicity against mouse 3T3-L1 cells transfected with Lenti-PPARgamma-Luc reporter assessed as cell viability at 0.1 uM incubated for 48 hrs by CCK-8 assay relative to control; type: toxicity, cell-based; conditions: read-out: Activity; how it was run: as §1
[16] = Cytotoxicity against mouse 3T3-L1 cells assessed as cell viability at 2.5 uM incubated for 48 hrs by CCK-8 assay relative to control; type: toxicity, cell-based; conditions: read-out: Activity; how it was run: as §2
[17] = Cytotoxicity against mouse 3T3-L1 cells assessed as cell viability at 25 uM incubated for 48 hrs by CCK-8 assay relative to control; type: toxicity, cell-based; conditions: read-out: Activity; how it was run: as §2
[18] = Cytotoxicity against mouse 3T3-L1 cells transfected with Lenti-PPARgamma-Luc reporter assessed as cell viability at 30 uM incubated for 48 hrs by CCK-8 assay relative to control; type: toxicity, cell-based; conditions: read-out: Activity; how it was run: as §1
[19] = Cytotoxicity against mouse 3T3-L1 cells transfected with Lenti-PPARgamma-Luc reporter assessed as cell viability at 25 uM incubated for 48 hrs by CCK-8 assay relative to control; type: toxicity, cell-based; conditions: read-out: Activity; how it was run: as §1
[20] = Cytotoxicity against mouse 3T3-L1 cells assessed as cell viability at 1 uM incubated for 48 hrs by CCK-8 assay relative to control; type: toxicity, cell-based; conditions: read-out: Activity; how it was run: as §2
[21] = Cytotoxicity against mouse 3T3-L1 cells transfected with Lenti-PPARgamma-Luc reporter assessed as cell viability at 4 uM incubated for 48 hrs by CCK-8 assay relative to control; type: toxicity, cell-based; conditions: read-out: Activity; how it was run: as §1
[22] = Cytotoxicity against mouse 3T3-L1 cells transfected with Lenti-PPARgamma-Luc reporter assessed as cell viability at 2 uM incubated for 48 hrs by CCK-8 assay relative to control; type: toxicity, cell-based; conditions: read-out: Activity; how it was run: as §1
[23] = Cytotoxicity against mouse 3T3-L1 cells assessed as cell viability at 7.5 uM incubated for 48 hrs by CCK-8 assay relative to control; type: toxicity, cell-based; conditions: read-out: Activity; how it was run: as §2
[24] = Cytotoxicity against mouse 3T3-L1 cells transfected with Lenti-PPARgamma-Luc reporter assessed as cell viability at 3 uM incubated for 48 hrs by CCK-8 assay relative to control; type: toxicity, cell-based; conditions: read-out: Activity; how it was run: as §1
[25] = Cytotoxicity against mouse 3T3-L1 cells assessed as cell viability at 3 uM incubated for 48 hrs by CCK-8 assay relative to control; type: toxicity, cell-based; conditions: read-out: Activity; how it was run: as §2

Structure (SMILES) | viability at 48 h, 15 µM [1] [%] | viability at 48 h, 10 µM [2] [%] | viability at 48 h, 15 µM [3] [%] | viability at 48 h, 20 µM [4] [%] | viability at 48 h, 5 µM [5] [%] | Activity [6] | pIC50 [6] | viability at 48 h, 20 µM [7] [%] | Activity [8] | viability at 48 h, 5 µM [9] [%] | viability at 48 h, 7.5 µM [10] [%] | viability at 48 h, 1 µM [11] [%] | viability at 48 h, 10 µM [12] [%] | viability at 48 h, 2.5 µM [13] [%] | inhibition [14] | viability at 48 h, 0.1 µM [15] [%] | viability at 48 h, 25 µM [17] [%] | other results
C=C(c1ccc(O)c(Oc2cc3c(cc2OC)CCN(C)[C@@H]3Cc2ccc(OC)cc2)c1)[C@@H]1c2cc(O)c(OC)cc2CCN1C | < 80 | > 80 | < 80 | < 80 | > 80 | Dose-Dependent Effect | 5.06 | < 80 | Dose-Dependent Effect | > 80 | > 80 | > 80 | > 80 | > 80 | Active | > 80 |  | viability at 48 h, 2.5 µM [16]: > 80%
C=C(c1ccc(O)c(Oc2cc3c(cc2OC)CCN(C)[C@@H]3Cc2ccc(OC)cc2)c1)[C@@H]1c2cc(OC)c(OC)cc2CCN1C | > 80 | > 80 | > 80 | < 80 | > 80 | Dose-Dependent Effect | 4.97 | < 80 | Dose-Dependent Effect | > 80 | > 80 | > 80 | > 80 | > 80 | Active | > 80 | < 80 | 
COc1ccc(C[C@@H]2c3cc(Oc4cc(/C=C5\CN(C)CCc6cc(OC)c(OC)cc65)ccc4O)c(OC)cc3CCN2C)cc1 | > 80 | > 80 | > 80 | < 80 | > 80 | Dose-Dependent Effect |  | < 80 | Dose-Dependent Effect | > 80 | > 80 | > 80 | > 80 | > 80 | Active | > 80 | < 80 | 
COc1cc2c(cc1O)[C@@H](Cc1ccc(O)c(Oc3cc4c(cc3OC)CCN(C)[C@@H]4Cc3ccc(O)cc3)c1)N(C)CC2 | > 80 | > 80 | > 80 | > 80 | > 80 | Dose-Dependent Effect |  | > 80 | Dose-Dependent Effect | > 80 |  | > 80 | > 80 |  | Active | > 80 | < 80 | viability at 48 h, 30 µM [18]: < 80%; viability at 48 h, 25 µM [19]: < 80%
COc1ccc(C[C@@H]2c3cc(Oc4cc(C[C@@H]5c6cc(O)c(OC)cc6CCN5C)ccc4O)c(OC)cc3CCN2C)cc1 [ISOLIENSININE] | < 80 | > 80 | < 80 | < 80 | > 80 | Dose-Dependent Effect |  | < 80 | Dose-Dependent Effect | > 80 | > 80 | > 80 | > 80 | > 80 | Active | > 80 |  | viability at 48 h, 2.5 µM [16]: > 80%
CC[C@H](C)C(=O)O[C@H]1C[C@@H](C)C=C2C=C[C@H](C)[C@H](CC[C@@H]3C[C@@H](O)CC(=O)O3)[C@H]21 [LOVASTATIN] |  |  |  |  | > 80 |  |  |  |  |  |  |  |  |  |  |  |  | 
C=C(c1ccc(OC)cc1)[C@@H]1c2cc(Oc3cc(C[C@H]4c5cc(OC)c(OC)cc5CCN4C)ccc3O)c(OC)cc2CCN1C | > 80 | > 80 | > 80 | < 80 | > 80 | Dose-Dependent Effect |  | < 80 | Dose-Dependent Effect | > 80 | > 80 | > 80 | > 80 | > 80 | Active | > 80 | < 80 | 
C=C(c1ccc(O)c(Oc2cc3c(cc2OC)CCN(C)[C@@H]3Cc2ccc(OC)cc2)c1)[C@H]1c2cc(O)c(OC)cc2CCN1C |  | < 80 |  |  | > 80 | Dose-Dependent Effect | 5.35 |  | Dose-Dependent Effect | > 80 | < 80 | > 80 | < 80 |  | Active | > 80 |  | viability at 48 h, 1 µM [20]: > 80%; viability at 48 h, 4 µM [21]: > 80%; viability at 48 h, 2 µM [22]: > 80%; viability at 48 h, 7.5 µM [23]: < 80%; viability at 48 h, 3 µM [24]: > 80%; viability at 48 h, 3 µM [25]: > 80%
COc1ccc(C[C@@H]2c3cc(Oc4cc(C[C@@H]5c6cc(OC)c(OC)cc6CCN5C)ccc4O)c(OC)cc3CCN2C)cc1 [NEFERINE] | < 80 | > 80 | < 80 | < 80 | > 80 | Dose-Dependent Effect | 5.21 | < 80 | Dose-Dependent Effect | > 80 | > 80 | > 80 | > 80 | > 80 | Active | > 80 |  | viability at 48 h, 2.5 µM [16]: > 80%
C=C(c1ccc(O)c(Oc2cc3c(cc2OC)CCN(C)[C@@H]3Cc2ccc(OC)cc2)c1)[C@H]1c2cc(OC)c(OC)cc2CCN1C |  | < 80 |  |  | > 80 | Dose-Dependent Effect | 5.34 |  | Dose-Dependent Effect | > 80 | < 80 | > 80 | < 80 |  | Active | > 80 |  | viability at 48 h, 1 µM [20]: > 80%; viability at 48 h, 4 µM [21]: > 80%; viability at 48 h, 2 µM [22]: > 80%; viability at 48 h, 7.5 µM [23]: < 80%; viability at 48 h, 3 µM [24]: > 80%; viability at 48 h, 3 µM [25]: > 80%
COc1ccc(C[C@@H]2c3cc(Oc4cc(C[C@H]5c6cc(OC)c(OC)cc6CCN5C)ccc4O)c(OC)cc3CCN2C)cc1 |  | < 80 | > 80 |  | > 80 | Dose-Dependent Effect | 5.35 |  | Dose-Dependent Effect | > 80 | < 80 | > 80 | < 80 |  | Active | > 80 |  | viability at 48 h, 1 µM [20]: > 80%; viability at 48 h, 4 µM [21]: > 80%; viability at 48 h, 2 µM [22]: > 80%; viability at 48 h, 7.5 µM [23]: < 80%; viability at 48 h, 3 µM [24]: > 80%; viability at 48 h, 3 µM [25]: > 80%
